Measured values reported in ChEMBL document CHEMBL2062460, “Disubstituted thiourea derivatives and their activity on CNS: synthesis and biological evaluation” (Eur J Med Chem, 2012).
In brackets after ≈: the same amount, converted by molar mass. Activity calls are given as the source filed them. The calls are words filed in the database; no cut-off is given here.

What was measured:
[1] = test system: Staphylococcus epidermidis; assay: Antibacterial activity against Staphylococcus epidermidis ATCC 12228 at 400 ug/disc after 18 hrs by disc diffusion method; format: functional; conditions: ATCC 12228, 18 h, read-out: DIZ
Method in brief: (§1)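 Disc diffusion per CLSI on Mueller–Hinton II agar; 9 mm paper discs loaded from methanol or DMSO solutions to 400 µg per disc, dried; growth inhibition zone diameter read after 18 h at 35 °C.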

[2] = test system: Enterococcus hirae; assay: Antibacterial activity against Enterococcus hirae ATCC 10541 at 400 ug/disc after 18 hrs by disc diffusion method; format: functional; conditions: ATCC 10541, 18 h, read-out: DIZ; method in brief: as §1
[3] = test system: Staphylococcus aureus; assay: Antibacterial activity against Staphylococcus aureus NCTC 4163 at 400 ug/disc after 18 hrs by disc diffusion method; format: functional; conditions: NCTC 4163, 18 h, read-out: DIZ; method in brief: as §1
[4] = test system: Bacillus cereus; assay: Antibacterial activity against Bacillus cereus ATCC 11778 at 400 ug/disc after 18 hrs by disc diffusion method; format: functional; conditions: ATCC 11778, 18 h, read-out: DIZ; method in brief: as §1
[5] = test system: Escherichia coli; assay: Antibacterial activity against Escherichia coli NCTC 8196 at 400 ug/disc after 18 hrs by disc diffusion method; format: functional, organism-based; method in brief: as §1
[6] = test system: Candida albicans; assay: Antifungal activity against Candida albicans ATCC 10231 at 400 ug/disc after 18 hrs by disc diffusion method; format: functional, organism-based
Method in brief: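 Yeasts tested by disc diffusion (CLSI) on RPMI agar with 2% glucose; 9 mm paper discs bearing 400 µg compound from methanol or DMSO solution; inhibition zone diameter read after 18 h at 35 °C.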

[7] = test system: Staphylococcus aureus; assay: Antibacterial activity against Staphylococcus aureus ATCC 6538 after 18 hrs by twofold serial agar dilution technique; format: functional; conditions: ATCC 6538, 18 h
Method in brief: (§2)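 Twofold serial agar dilution on Mueller–Hinton II agar, following CLSI guidelines. Compounds were dissolved in methanol or DMSO and tested at final agar concentrations of 3.125–400 µg/mL. Final inoculum was 10^4 CFU/mL.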

[8] = test system: Staphylococcus aureus; assay: Antibacterial activity against Staphylococcus aureus ATCC 29213 after 18 hrs by twofold serial agar dilution technique; format: functional; conditions: ATCC 29213, 18 h; method in brief: as §2
[9] = test system: Staphylococcus epidermidis; assay: Antibacterial activity against Staphylococcus epidermidis ATCC 12228 after 18 hrs by twofold serial agar dilution technique; format: functional; conditions: ATCC 12228, 18 h; method in brief: as §2
[10] = test system: Enterococcus hirae; assay: Antibacterial activity against Enterococcus hirae ATCC 10541 after 18 hrs by twofold serial agar dilution technique; format: functional; conditions: ATCC 10541, 18 h
[11] = test system: Micrococcus luteus; assay: Antibacterial activity against Micrococcus luteus ATCC 9341 after 18 hrs by twofold serial agar dilution technique; format: functional; conditions: ATCC 9341, 18 h
[12] = test system: Micrococcus luteus; assay: Antibacterial activity against Micrococcus luteus ATCC 10240 after 18 hrs by twofold serial agar dilution technique; format: functional; conditions: ATCC 10240, 18 h
[13] = test system: Staphylococcus aureus; assay: Antibacterial activity against methicillin-susceptible Staphylococcus aureus clinical isolate 256/08 after 18 hrs by twofold serial agar dilution technique; format: functional; conditions: clinical isolate 256/08, 18 h
Method in brief: (§3)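 Clinical isolates came from patients in Warsaw Medical University Hospitals and were classed as methicillin-susceptible or -resistant. MIC was determined by twofold serial agar dilution on Mueller–Hinton II agar (CLSI), 3.125–400 µg/mL in agar, with compounds in methanol or DMSO. Inoculum was 10^4 CFU/mL and plates were read after 18 h at 35 °C.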

[14] = test system: Staphylococcus aureus; assay: Antibacterial activity against methicillin-susceptible Staphylococcus aureus clinical isolate 261/08 after 18 hrs by twofold serial agar dilution technique; format: functional; conditions: clinical isolate 261/08, 18 h; method in brief: as §3
[15] = test system: Staphylococcus aureus; assay: Antibacterial activity against methicillin-susceptible Staphylococcus aureus clinical isolate 267/08 after 18 hrs by twofold serial agar dilution technique; format: functional; conditions: clinical isolate 267/08, 18 h; method in brief: as §3
[16] = test system: Staphylococcus aureus; assay: Antibacterial activity against methicillin-susceptible Staphylococcus aureus clinical isolate 268/08 after 18 hrs by twofold serial agar dilution technique; format: functional; conditions: clinical isolate 268/08, 18 h; method in brief: as §3
[17] = test system: Staphylococcus aureus; assay: Antibacterial activity against methicillin-susceptible Staphylococcus aureus clinical isolate 367/09 after 18 hrs by twofold serial agar dilution technique; format: functional; conditions: clinical isolate 367/09, 18 h; method in brief: as §3
[18] = test system: Staphylococcus aureus; assay: Antibacterial activity against methicillin-susceptible Staphylococcus aureus clinical isolate 369/09 after 18 hrs by twofold serial agar dilution technique; format: functional; conditions: clinical isolate 369/09, 18 h; method in brief: as §3
[19] = test system: Staphylococcus aureus; assay: Antibacterial activity against methicillin-resistant Staphylococcus aureus clinical isolate 277/08 after 18 hrs by twofold serial agar dilution technique; format: functional; conditions: clinical isolate 277/08, 18 h; method in brief: as §3
[20] = test system: Staphylococcus aureus; assay: Antibacterial activity against methicillin-resistant Staphylococcus aureus clinical isolate 309/08 after 18 hrs by twofold serial agar dilution technique; format: functional; conditions: clinical isolate 309/08, 18 h; method in brief: as §3
[21] = test system: Staphylococcus aureus; assay: Antibacterial activity against methicillin-resistant Staphylococcus aureus clinical isolate 356/09 after 18 hrs by twofold serial agar dilution technique; format: functional; conditions: clinical isolate 356/09, 18 h; method in brief: as §3
[22] = test system: Staphylococcus aureus; assay: Antibacterial activity against methicillin-resistant Staphylococcus aureus clinical isolate 357/09 after 18 hrs by twofold serial agar dilution technique; format: functional; conditions: clinical isolate 357/09, 18 h; method in brief: as §3
[23] = test system: Staphylococcus epidermidis; assay: Antibacterial activity against methicillin-resistant Staphylococcus epidermidis clinical isolate 311/08 after 18 hrs by twofold serial agar dilution technique; format: functional; conditions: clinical isolate 311/08, 18 h; method in brief: as §3
[24] = test system: Staphylococcus epidermidis; assay: Antibacterial activity against methicillin-resistant Staphylococcus epidermidis clinical isolate 316/08 after 18 hrs by twofold serial agar dilution technique; format: functional; conditions: clinical isolate 316/08, 18 h; method in brief: as §3
[25] = test system: Staphylococcus epidermidis; assay: Antibacterial activity against methicillin-resistant Staphylococcus epidermidis clinical isolate 318/08 after 18 hrs by twofold serial agar dilution technique; format: functional; conditions: clinical isolate 318/08, 18 h; method in brief: as §3
[26] = test system: Staphylococcus epidermidis; assay: Antibacterial activity against methicillin-resistant Staphylococcus epidermidis clinical isolate 343/09 after 18 hrs by twofold serial agar dilution technique; format: functional; conditions: clinical isolate 343/09, 18 h; method in brief: as §3
[27] = Cytotoxicity against human MT4 cells after 96 hrs by MTT assay; format: cell-based

Compound	zone of inhibition at 400 µg/disc [1] [mm]	zone of inhibition at 400 µg/disc [2] [mm]	zone of inhibition at 400 µg/disc [3] [mm]	zone of inhibition at 400 µg/disc [4] [mm]	diameter of the inhibition zone (DIZ) [5]	diameter of the inhibition zone (DIZ) [6]	MIC [7] [µg/mL]	MIC [8] [µg/mL]	MIC [9] [µg/mL]	MIC [10] [µg/mL]	MIC [11] [µg/mL]	MIC [12] [µg/mL]	MIC [13] [µg/mL]	MIC [14] [µg/mL]	MIC [15] [µg/mL]	MIC [16] [µg/mL]	MIC [17] [µg/mL]	MIC [18] [µg/mL]	MIC [19] [µg/mL]	MIC [20] [µg/mL]	further results
S=C(Nc1nc[nH]n1)Nc1ccccc1Br	12	13	11	12	inactive	inactive	50 (≈ 168 µM)	50 (≈ 168 µM)	25 (≈ 83.8 µM)	400 (≈ 1340 µM)	6.25 (≈ 21 µM)	6.25 (≈ 21 µM)	50 (≈ 168 µM)	50 (≈ 168 µM)	50 (≈ 168 µM)	50 (≈ 168 µM)	50 (≈ 168 µM)	50 (≈ 168 µM)	50 (≈ 168 µM)	50 (≈ 168 µM)	MIC [21]: 50 µg/mL (≈ 168 µM); MIC [22]: 50 µg/mL (≈ 168 µM); MIC [23]: 100 µg/mL (≈ 335 µM); MIC [24]: 100 µg/mL (≈ 335 µM); MIC [25]: 50 µg/mL (≈ 168 µM); MIC [26]: 50 µg/mL (≈ 168 µM); CC50 at 96 h [27]: > 100 µM
Fc1ccc(NC(=S)Nc2nc[nH]n2)cc1	16	11	14	16	inactive	inactive	50 (≈ 211 µM)	25 (≈ 105 µM)	25 (≈ 105 µM)	400 (≈ 1690 µM)	6.25 (≈ 26.3 µM)	6.25 (≈ 26.3 µM)	50 (≈ 211 µM)	50 (≈ 211 µM)	50 (≈ 211 µM)	100 (≈ 421 µM)	50 (≈ 211 µM)	50 (≈ 211 µM)	50 (≈ 211 µM)	50 (≈ 211 µM)	MIC [21]: 50 µg/mL (≈ 211 µM); MIC [22]: 50 µg/mL (≈ 211 µM); MIC [23]: 50 µg/mL (≈ 211 µM); MIC [24]: 100 µg/mL (≈ 421 µM); MIC [25]: 50 µg/mL (≈ 211 µM); MIC [26]: 50 µg/mL (≈ 211 µM); CC50 at 96 h [27]: > 100 µM
